# The list is not random: actives were taken first. Their share in the collection is about 1.8%.
# CRFBP-R2 block = blocks CRF-induced signaling of the CRF-BP/CRF-R2 complex. inhibition, % at 11.8 µM. HEK293 CRF-R2/CRF-BP, CRF-induced calcium fluorescence. hit rate 0.59% among 350,000;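 active = inhibition of the ligand-induced calcium signal above about 50% at the single tested concentration, limit read from the data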
# Jurkat NFkB inh = lowers PMA/ionomycin-induced NF-kB signal in Jurkat cells | PMA/ionomycin-induced NF-kB luciferase reporter, luminescence | inhibition, % at 4 µM | hit rate 0.53% among 330,000 | AID 435003; in the data active = inhibition above about 50%
# XBP1 UPR activ = activators of adaptive arm of unfolded protein response (XBP1). hit rate 0.33% among 330,000. AID 463104. CHO-XBP1 luciferase reporter, IRE1-XBP1 UPR activation, luminescence; percent of tunicamycin response, DMSO as zero. activation, % at 20 µM;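 active = versus positive control, 20 µM dose yields 30% or more activation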;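 note: 100% = tunicamycin at 10 µg/mL and 0% = DMSO only wells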
#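 Material: CHO cell line with stable XBP1 luciferase reporter; buffer or medium: F12 medium containing 10% fetal bovine serum; compound: single point, 20 µM final compound, 1% DMSO; incubation: 6 h treatment, 37 °C; measured by: glow luminescence from Steady-Glo reagent; evaluation: activation, % of tunicamycin; control set: tunicamycin high, DMSO low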
# CHOP UPR activ = apoptotic UPR (CHOP) activation | CHO-CHOP luciferase reporter, luminescence; percent of tunicamycin response over DMSO baseline | activation, % at 10 µM | hit rate 0.34% among 330,000 | AID 449763;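 active = at 10 µM dose, activation of 40% or more, normalized to positive control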;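 note: 100% = tunicamycin at 10 µg/mL and 0% = DMSO alone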
#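 System: CHO CHOP reporter cells. Amount: 500 cells per well. Buffer or medium: F12 medium, 10% FBS. Compound dosing: one dose, 10 µM in 0.5% DMSO. Incubation: 6 h compound exposure at 37 °C after overnight seeding. Technique: Steady-Glo luciferase luminescence. Benchmarks: tunicamycin and DMSO controls.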
# 697 NFkB inh = lowers PMA/ionomycin-induced NF-kB signal in 697 B cells; inhibition, % at 4 µM; AID 435022; 697 B-cell NF-kB luciferase reporter, 16 h; hit rate 0.33% among 330,000; in the data active = inhibition above about 35%
# 697 NFkB conf = lowers PMA/ionomycin-induced NF-kB signal in 697 B cells; shares compounds with 697 NFkB inh; inhibition, % at 4 µM; hit rate 35% among 2,000; 697 B-cell NF-kB luciferase, 16 h; AID 449746; in the data active = inhibition mostly above about 28%, no sharp cut-off; inactive = mostly below about 22%
# * marks the source's active call; other numbers are inactive results; i = inactive; . = not tested or not shown.
SMILES,CRFBP-R2 block,Jurkat NFkB inh,XBP1 UPR activ,CHOP UPR activ,697 NFkB inh,697 NFkB conf
COc1ccc(-c2cc(C(=O)N/N=C/c3sccc3C)c3ccccc3n2)c(OC)c1,1,-23,-1,0,-275,-21
COc1ccc(C(=O)Nc2ccccc2)cc1NC(=O)c1cccs1,-9,-6,0,0,15,.
COc1ccc(NC(=O)c2cccc3c2C(=O)c2ccc(-c4cnc(OC)nc4)cc2S3(=O)=O)cc1,9,-14,1,2,1,.
Cc1ccc(S(=O)(=O)Nc2ccc3c(c2)n(C)c(=O)n3C)cc1,2,-10,-1,1,47*,29*
Cc1ccc(S(=O)(=O)N2CCOCC2)cc1NC(=O)COC(=O)/C=C/c1ccco1,-4,4,-2,-2,9,.
Nc1cccc(-c2c[nH]c3ncc(-c4cccnc4)cc23)c1,-15,.,.,.,.,.
Cc1cc(C)nc(SCc2ccc(C(=O)N/N=C/c3ccncc3)cc2)n1,-16,8,4,-1,-10,.
CCn1c(SCC(=O)Nc2ccc(-c3nc4ccc(C)cc4s3)cc2)nnc1-c1ccccc1,.,-76,0,3,-326,-189
O=C(Nc1nc2ccc(Cl)cc2s1)c1ccco1,-2,-67,-3,1,-271,-301
COc1cc2c(cc1NC(=O)COCC(=O)O)oc1ccccc12,-37,4,-1,0,8,.
COc1ccc(OC)c(/C=N/N(C)c2ccccc2)c1,-5,-108,3,5,-89,.
O=C(N/N=C\c1ccc(F)cc1)c1ccc(Cn2cc(Br)c([N+](=O)[O-])n2)o1,16,6,-2,2,37*,15
CC1(C)O[C@@H]2[C@H](O1)[C@@H](COS(=O)(=O)O)O[C@H]2n1cnc2c(N)ncnc21,.,-5,-2,-1,8,.
CCOC(=O)c1sc(NC(=O)c2cc(-c3ccccc3C)nc3ccccc23)c(C#N)c1C,20,6,-4,5,36*,40*
Cc1nc2c(-c3ccc(F)cc3)cnn2c(N)c1-c1ccc(F)cc1,-9,-149,6,5,-357,-252
O=c1cc(N2CCN(c3cccc(Cl)c3)CC2)[nH]c(=O)n1C1CCCCC1,-14,47,6,-3,43*,29
CSc1ncc(Cl)c(C(=O)Nc2ccc(C)c(C)c2)n1,-16,-9,-4,2,6,.
Cc1ccc(NC(=O)c2ccc(CNc3c(N4CCC(C)CC4)c(=O)c3=O)cc2)cc1,6,16,0,0,50*,16
Cc1ccc(N=Nc2ccc(O)cc2)c(Br)c1,7,-117,2,5,-316,-222
COc1ccc(-c2nn(C)c(=O)c3ccccc23)cc1NS(C)(=O)=O,-3,-9,2,-3,38*,32*
Cc1cccc(/C=N/NC(=O)c2ccc3c(c2)OCCO3)c1O,.,-112,-10,-6,-352,-465
O=[N+]([O-])c1ccc(Sc2ccncn2)c([N+](=O)[O-])c1,-9,.,.,.,.,.
Cc1ccccc1NC(=O)c1cccc(NC(=O)c2ccccc2C(=O)O)c1,14,0,-1,3,6,.
COc1ccc(Cl)cc1NC(=O)CN(C)C(=O)c1cn(-c2ccccc2)nc1-c1cccnc1,-9,-5,-4,-1,-2,.
COC(=O)Nc1nc2ccc(C(=O)c3cccs3)cc2[nH]1,6,45,18,7,i,-107
SMILES,CRFBP-R2 block,Jurkat NFkB inh,XBP1 UPR activ,CHOP UPR activ,697 NFkB inh,697 NFkB conf
COc1ccccc1C(=O)NC(=O)COC(=O)c1ccc(Br)o1,-8,-2,-4,0,3,.
Cc1ccc(S(=O)(=O)N(CC(=O)NCc2ccncc2)Cc2ccc(F)cc2)cc1,-2,-8,-8,0,12,.
Cc1ccc(OCCSc2nc3ccccc3n2CCC(=O)O)c(C(C)C)c1,5,.,.,.,.,.
CCc1ccc(/C=C2\SC(=S)N(CCCC(=O)Nc3ccc(C(=O)O)cc3)C2=O)cc1,1,-11,-8,-8,73*,84*
COc1ccc(NC(=O)C2CCCN2C(=O)NCc2ccccc2)c(OC)c1 (centres undefined),4,-4,1,1,-9,.
O=C(NCc1ccc(F)cc1)c1cc2c(s1)CS(=O)(=O)C2,7,14,-3,-1,7,.
CC1=CC(C)(C)Nc2ccc(OC(=O)C(C)N3C(=O)c4ccccc4C3=O)cc21 (centres undefined),-13,5,-4,21,67*,55*
Cc1cc(C)n2nc(SCC(=O)N3CCN(c4ccccc4)CC3)nc2n1,3,-6,0,-1,-8,.
COc1ccccc1C(=O)NCCN1CCCC1,-2,.,.,.,.,.
Cn1cccc1C(=O)OCc1csc(-c2ccccc2)n1,-9,-121,-2,0,-292,-341
CCCN1CCC(=O)N(CCSc2ccc(C)cc2)CC1,5,-23,3,1,-6,.
COC(=O)c1ccccc1NC(=O)c1ccc(-c2ccc(Br)cc2)o1,8,7,2,11,-367,-286
CN1CC=C2C(C#N)=C(N)C(C#N)(C#N)[C@H](c3ccoc3)[C@H]2C1,-20,7,-3,-3,-2,.
CN(C)CCCN=Cc1c(-c2ccccc2)[nH]n(-c2nc3ccccc3s2)c1=O,-21,13,-3,-2,42*,44*
CCN1C(=O)c2cccc3c(S(=O)(=O)Nc4ccccc4)ccc1c23,-5,-2,0,1,52*,43*
O=C(Cc1ccc(Cl)cc1)Nc1ccc(-c2nnc(-c3ccco3)o2)cc1,-10,-20,3,4,-24,.
CCCCn1c2c(c(=N)c3ccccc31)CCC2,-2,48,0,1,44*,46*
CCc1ccc2nc(Nc3nc(COC)cc(=O)[nH]3)nc(C)c2c1,19,9,8,0,42*,38*
CCCc1cc(=O)oc2cc(C)cc(OCC(=O)Nc3ccc(CN4CCOCC4)cc3)c12,-9,-9,-5,-1,-1,.
Oc1nc(Nc2cccc(Cl)c2)sc1/C=C1\C=Nc2ccccc21,-33,14,-2,5,11,.
Cc1ccc2nsnc2c1NC(=S)NC(=O)c1ccco1,26,2,0,2,-15,.
CCN(CC(=O)Nc1c(F)cccc1F)C(=O)c1cc(S(=O)(=O)N2CCOCC2)ccc1N1CCCC1,2,21,-2,1,40*,32*
Cc1ccc(NC(=O)CN(C)C(=O)COc2ccc(Br)cc2)cc1,1,.,.,.,.,.
NC(=O)C1(Nc2ccccc2)CCCC1,11,.,.,.,.,.

# Compound activity (PubChem BioAssay)
